{"source": "ChEMBL document CHEMBL4364267", "about": "“Hydrogen sulfide donating ent-kaurane and spirolactone-type 6,7-seco-ent-kaurane derivatives: Design, synthesis and antiproliferative properties” (Eur J Med Chem, 2019)", "key": {"Bel-7402 [1]": {"system": "Bel-7402", "experiment": "Induction of apoptosis in human Bel7402 cells assessed as reduction in PARP expression at 0.45 to 1.80 uM after 48 hrs by Western blot analysis", "format": "functional, cell-based"}, "Bel-7402 [2]": {"system": "Bel-7402", "experiment": "Induction of mitochondrial membrane potential loss in human Bel7402 cells assessed as cell population with intact mitochondrial membrane potential at 1.80 uM after 48 hrs by JC1 staining-based flow cytometry analysis (reference value: 98.67%)", "format": "functional", "how_it_was_run": "(§1)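 Bel-7402 cells in 6-well plates exposed for 48 h to 0, 0.45, 0.90 or 1.80 μM, DMSO as vehicle. Washed with PBS and stained with JC-1 at room temperature in the dark. Cells with collapsed membrane potential counted by flow cytometry.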"}, "Bel-7402 [3]": {"system": "Bel-7402", "experiment": "Cell cycle arrest in human Bel7402 cells assessed as accumulation of cells at S phase at 0.90 uM after 48 hrs by propidium iodide/RNase staining based flow cytometric analysis (reference value: 39.09%)", "format": "functional"}, "Bel-7402 [4]": {"system": "Bel-7402", "experiment": "Cell cycle arrest in human Bel7402 cells assessed as accumulation of cells at G1 phase at 0.90 uM after 48 hrs by propidium iodide/RNase staining based flow cytometric analysis (reference value: 30.95%)", "format": "functional"}, "Bel-7402 [5]": {"system": "Bel-7402", "experiment": "Induction of apoptosis in human Bel7402 cells assessed as viable cells at 0.90 uM after 48 hrs by Annexin V-FITC/propidium iodide staining based flow cytometry (reference value: 97.22%)", "format": "functional", "details": "Bel-7402, 48 h, read-out: Activity", "how_it_was_run": "(§2)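 Bel-7402 cells in 6-well plates treated with 0, 0.45, 0.90 or 1.80 μM, washed twice with PBS and resuspended in annexin V binding buffer. Stained with annexin V-FITC and PI for 15 min at room temperature in the dark, then analysed by flow cytometry. Methods state 24 h exposure; the figure legend states 48 h.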"}, "SGC-7901": {"system": "SGC-7901", "experiment": "Antiproliferative activity against human SGC7901 cells assessed as reduction in cell viability after 72 hrs by MTT assay", "format": "functional, cell-based", "details": "SGC-7901, 72 h", "how_it_was_run": "(§3)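 MTT assay over 72 h, compounds at 64, 16, 4, 1, 0.25, 0.0625 and 0.015625 μM. MTT solution (5 mg/mL) and DMSO added afterwards, 10 min at room temperature, absorbance read at 490 nm. IC50 calculated as the mean ± SD of three independent experiments.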"}, "Bel-7402 [6]": {"system": "Bel-7402", "experiment": "Induction of apoptosis in human Bel7402 cells assessed as viable cells at 1.80 uM after 48 hrs by Annexin V-FITC/propidium iodide staining based flow cytometry (reference value: 97.22%)", "format": "functional", "details": "Bel-7402, 48 h, read-out: Activity", "how_it_was_run": "as §2"}, "[7]": {"experiment": "Induction of H2S generation in PBS containing Na2S and MB+ cocktail in presence of TCEP/L-cysteine measured at 15 to 20 mins after 20 mins compound incubation by methylene blue dye based UV-Vis spectrophotometric method", "format": "functional", "how_it_was_run": "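Na2S standards (5–150 μM) in sodium phosphate buffer reacted 20 min at room temperature with methylene blue cocktail (FeCl3/HCl, N,N-dimethyl-1,4-phenylenediamine/HCl, Zn(OAc)2) to build a 670 nm calibration curve. Compounds from 40 mM THF stock added to phosphate buffer with 1 mM TCEP or L-cysteine. Aliquots taken into the cocktail at set times, incubated 20 min, read at 670 nm. Mean of three experiments.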"}, "Bel-7402 [8]": {"system": "Bel-7402", "experiment": "Induction of morphological changes in human Bel7402 cells assessed as nuclear fragmentation at 0.45 to 1.80 uM after 48 hrs by Hoechst 33258 staining-based fluorescent microscopic analysis", "format": "functional, cell-based", "how_it_was_run": "(§4)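 Bel-7402 cells cultured 24 h in 6-well plates at 37 °C, then exposed 48 h to 0, 0.45, 0.90 or 1.80 μM. Harvested by mild trypsinization and washed twice with PBS. Stained with Hoechst 33258 (2 mg/mL) for 15 min at room temperature in the dark, washed, and viewed by fluorescence microscopy.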"}, "Bel-7402 [9]": {"system": "Bel-7402", "experiment": "Induction of apoptosis in human Bel7402 cells assessed as increase in cytochrome C expression at 0.90 to 1.80 uM after 48 hrs by Western blot analysis", "format": "functional, cell-based"}, "Bel-7402 [10]": {"system": "Bel-7402", "experiment": "Cell cycle arrest in human Bel7402 cells assessed as accumulation of cells at G1 phase at 1.80 uM after 48 hrs by propidium iodide/RNase staining based flow cytometric analysis (reference value: 30.95%)", "format": "functional"}, "Bel-7402 [11]": {"system": "Bel-7402", "experiment": "Induction of apoptosis in human Bel7402 cells assessed as late apoptotic cells at 0.45 uM after 48 hrs by Annexin V-FITC/propidium iodide staining based flow cytometry (reference value: 0.68%)", "format": "functional", "how_it_was_run": "as §2"}, "Bel-7402 [12]": {"system": "Bel-7402", "experiment": "Induction of apoptosis in human Bel7402 cells assessed as early apoptotic cells at 0.45 uM after 48 hrs by Annexin V-FITC/propidium iodide staining based flow cytometry (reference value: 2.09%)", "format": "functional", "how_it_was_run": "as §2"}, "Bel-7402 [13]": {"system": "Bel-7402", "experiment": "Induction of apoptosis in human Bel7402 cells assessed as necrotic cells at 0.45 uM after 48 hrs by Annexin V-FITC/propidium iodide staining based flow cytometry (reference value: 0.01%)", "format": "functional", "how_it_was_run": "as §2"}, "Bel-7402 [14]": {"system": "Bel-7402", "experiment": "Induction of morphological changes in human Bel7402 cells assessed as chromatin shrinkage at 0.45 to 1.80 uM after 48 hrs by Hoechst 33258 staining-based fluorescent microscopic analysis", "format": "functional, cell-based", "how_it_was_run": "as §4"}, "L02": {"system": "L02", "experiment": "Cytotoxicity against human L02 cells assessed as reduction in cell viability after 72 hrs by MTT assay", "format": "cell-based", "details": "L02, 72 h", "how_it_was_run": "as §3"}, "Bel-7402 [15]": {"system": "Bel-7402", "experiment": "Induction of mitochondrial membrane potential depolarization in human Bel7402 cells after 48 hrs by JC1 staining-based flow cytometry analysis", "format": "functional, cell-based", "how_it_was_run": "as §1"}, "Bel-7402 [16]": {"system": "Bel-7402", "experiment": "Induction of apoptosis in human Bel7402 cells assessed as increase in cleaved PARP expression at 0.45 to 1.80 uM after 48 hrs by Western blot analysis", "format": "functional, cell-based"}, "Bel-7402 [17]": {"system": "Bel-7402", "experiment": "Induction of apoptosis in human Bel7402 cells assessed as early apoptotic cells at 1.80 uM after 48 hrs by Annexin V-FITC/propidium iodide staining based flow cytometry (reference value: 2.09%)", "format": "functional", "how_it_was_run": "as §2"}, "Bel-7402 [18]": {"system": "Bel-7402", "experiment": "Induction of apoptosis in human Bel7402 cells assessed as reduction in procaspase-3 expression at 0.90 to 1.80 uM after 48 hrs by Western blot analysis", "format": "functional, cell-based"}, "Bel-7402 [19]": {"system": "Bel-7402", "experiment": "Cell cycle arrest in human Bel7402 cells assessed as accumulation of cells at G1 phase at 0.45 uM after 48 hrs by propidium iodide/RNase staining based flow cytometric analysis (reference value: 30.95%)", "format": "functional"}}, "note": "Activity calls are given as the source filed them. No cut-off for these calls is given here."}
{"smiles": "C=C1C(=O)[C@@]23C(=O)OC[C@]4(C(=O)CCC(C)(C)[C@H]4C=O)[C@@H]2CC[C@@H]1[C@H]3OC(=O)CCCC(=O)Oc1ccc(-c2cc(=S)ss2)cc1", "values": [{"measurement": "Activity", "setting": "Bel-7402 [1]", "value": "Active"}, {"measurement": "Activity", "setting": "Bel-7402 [2]", "value": 41.23, "unit": "%"}, {"measurement": "Activity", "setting": "Bel-7402 [3]", "value": 37.9, "unit": "%"}, {"measurement": "Activity", "setting": "Bel-7402 [4]", "value": 42.3, "unit": "%"}, {"measurement": "viability at 0.9 µM", "setting": "Bel-7402 [5]", "value": 72.5, "unit": "%"}, {"measurement": "IC50", "setting": "SGC-7901", "value": 4.36, "unit": "µM"}, {"measurement": "viability at 1.8 µM", "setting": "Bel-7402 [6]", "value": 43.6, "unit": "%"}, {"measurement": "Activity", "setting": "[7]", "value": "Active"}, {"measurement": "Activity", "setting": "Bel-7402 [8]", "value": "Active"}, {"measurement": "Activity", "setting": "Bel-7402 [9]", "value": "Active"}, {"measurement": "Activity", "setting": "Bel-7402 [10]", "value": 49.56, "unit": "%"}, {"measurement": "Activity", "setting": "Bel-7402 [11]", "value": 7.73, "unit": "%"}, {"measurement": "Activity", "setting": "Bel-7402 [12]", "value": 9.92, "unit": "%"}, {"measurement": "Activity", "setting": "Bel-7402 [13]", "value": 0.11, "unit": "%"}, {"measurement": "Activity", "setting": "Bel-7402 [14]", "value": "Active"}, {"measurement": "IC50", "setting": "L02", "value": 20.8, "unit": "µM"}, {"measurement": "Activity", "setting": "Bel-7402 [15]", "value": "Dose-dependent effect"}, {"measurement": "Activity", "setting": "Bel-7402 [16]", "value": "Active"}, {"measurement": "Activity", "setting": "Bel-7402 [17]", "value": 18.68, "unit": "%"}, {"measurement": "Activity", "setting": "Bel-7402 [18]", "value": "Active"}, {"measurement": "Activity", "setting": "Bel-7402 [19]", "value": 37.37, "unit": "%"}]}
